Data set [1] concerns Jurkat. The experiment in a line: Immunosuppression-mediated cytotoxicity against human Jurkat T cells assessed as reduction in cell viability incubated for 48 hrs by MTT assay. Format: cell-based. In short, it runs like this: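 Jurkat cells in RPMI-1640 with 10% FBS and P/S, 50×10^3 cells/well, exposed in triplicate to serial dilutions from 1 mg/mL (DMSO/medium) for 48 h at 37 °C, 5% CO2. MTT (5 mg/ml) then added for 3 h. Formazan dissolved in 0.4 N HCl–isopropanol, absorbance read at 570 nm. IC50 from curve fitting; viability at 1 mg/mL used where IC50 could not be reached.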
(Formazan colour is commonly taken as a measure of viable cells.)

The nature of data set [2]: Immunosuppression-mediated cytotoxicity against anti-CD3/anti-CD28-stimulated human PBMC cells assessed as reduction in cell viability incubated for 72 hrs by MTT assay. Format: cell-based. In short, it runs like this:
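PBMC from buffy coats of healthy donors, isolated on a Ficoll gradient with erythrocyte lysis. Plated at 50×10^3 cells/well with anti-CD3/anti-CD28, serial compound dilutions, in triplicate. Incubated 72 h, 37 °C, 5% CO2. MTT added for 3 h, formazan dissolved in acidified isopropanol (0.4 N HCl), A570 read. Three donors averaged; IC50 from curve fit.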

Data set [3] is described as follows: Immunosuppression-mediated antiproliferative activity against anti-CD3/anti-CD28-stimulated human PBMC cells assessed as inhibition of cell growth incubated for 72 hrs by VPD450 staining based flow cytometry. It counts as functional. The procedure, abridged: (§1)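 Cells stained with VPD450 (2 μL of 1 mM dye per 10-30×10^6 cells in 1 mL PBS, 15 min, 37 °C), washed. PBMC: 50×10^3 cells/well with anti-CD3/anti-CD28, serial compound dilutions, 72 h. Jurkat: 50×10^3 cells/well, 48 h. 37 °C, 5% CO2, triplicate. Dye dilution by flow cytometry; EC50 from curve fit.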
For orientation: A flow cytometer gives signals particle by particle.

Data set [4] has as its system Jurkat. The data set can be described thus: Immunosuppression-mediated antiproliferative activity against human Jurkat T cells assessed as inhibition of cell growth at 1 mg/ml incubated for 48 hrs by VPD450 staining based flow cytometry relative to control. It counts as functional. Also on record: scale not given: the % may be the effect or the level left. In short, it runs like this:
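Jurkat cells stained with VPD450 (2 μL of 1 mM dye per 10-30×10^6 cells, 15 min, 37 °C) and plated at 50×10^3 cells/well. Compound added at the top concentration, 1 mg/mL (1 mg dissolved in 20 μL DMSO, made up to 1 mL with medium). 48 h at 37 °C, 5% CO2, in triplicate. Read by flow cytometry; […].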

The nature of data set [5]: Selectivity index, ratio of IC50 for cytotoxicity against human PBMC by MTT assay to EC50 for antiproliferative activity against human PBMC by VPD450 staining based flow cytometry. In short, it runs like this: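 Ratio of the MTT cytotoxicity IC50 (72 h, stimulated PBMC) to the VPD450 antiproliferative EC50 (72 h, stimulated PBMC), both from fitted concentration-response curves.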

The test system of data set [6] is Jurkat. The experiment in a line: Immunosuppression-mediated cytotoxicity against human Jurkat T cells assessed as reduction in cell viability at 1 mg/ml incubated for 48 hrs by MTT assay relative to control. Format: cell-based. The procedure, abridged:
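Jurkat cells (RPMI-1640, 10% FBS) plated at 50×10^3 cells/well and exposed to 1 mg/mL compound (1 mg in 20 μL DMSO, made up to 1 mL with medium). 48 h at 37 °C, 5% CO2, in triplicate. MTT (5 mg/mL stock) for 3 h, acidified isopropanol, A570. Viability calculated at that concentration.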

Data set [7] is described as follows: Immunosuppression-mediated cytotoxicity against anti-CD3/anti-CD28-stimulated human PBMC cells assessed as reduction in cell viability at 1 mg/ml incubated for 72 hrs by MTT assay relative to control. Format: cell-based. In short, it runs like this: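 Anti-CD3/anti-CD28-stimulated PBMC, 50×10^3 cells/well, exposed to compound at the highest concentration, 1 mg/mL, for 72 h at 37 °C, 5% CO2, in triplicate. MTT for 3 h, acidified isopropanol, A570. Viability calculated at that concentration; three donors averaged.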

The subject of data set [8] is PBMC. The experiment in a line: Immunosuppression-mediated antiproliferative activity against anti-CD3/anti-CD28-stimulated human PBMC cells assessed as inhibition of cell growth incubated for 72 hrs in presence of GMP by VPD450 staining based flow cytometry. It counts as functional. The procedure, abridged:
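VPD450-stained PBMC, 50×10^3 cells/well, anti-CD3/anti-CD28 stimulation, serial compound dilutions plus GMP at 50 μM in the well. Incubated 72 h at 37 °C, 5% CO2, in triplicate. Proliferation read by flow cytometry as dye dilution and expressed relative to controls.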

The subject of data set [9] is Jurkat. The data set can be described thus: Immunosuppression-mediated antiproliferative activity against human Jurkat T cells assessed as inhibition of cell growth incubated for 48 hrs by VPD450 staining based flow cytometry. Format: functional. In short, it runs like this: as §1
Data set [10] can be described thus: Selectivity index, ratio of IC50 for cytotoxicity against human Jurkat T cells by MTT assay to EC50 for antiproliferative activity against human Jurkat T cells by VPD450 staining based flow cytometry. In short, it runs like this:
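Jurkat IC50 from the 48 h MTT assay (50×10^3 cells/well, triplicate) divided by Jurkat EC50. […] Cells treated 48 h with serial dilutions, then dye dilution read by flow cytometry and fitted.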

Data set [11] can be described thus: Stability in human Jurkat T cells assessed as compound remaining at EC50 concentration after 5 days by HPLC-MS analysis. It counts as ADME, cell-based. The settings on record: time 5 day, read-out: Stabilty. In short, it runs like this: (§2)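 Compounds incubated at their EC50 concentrations with Jurkat cells for 5 days, sampled daily. Amount measured by HPLC-MS: C18 column at 40 °C, 0.4 mL/min, 0.1% HCOOH water to ACN/MeOH gradient, UV 254 nm, ESI-MS. Peak area on day 1 taken as 100%.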

Data set [12] is described as follows: Stability in human Jurkat T cells assessed as compound remaining at EC50 concentration after 3 days by HPLC-MS analysis. Format: ADME, cell-based. The settings on record: time 3 day, read-out: Stabilty. The procedure, abridged: as §2

Calls of active or inactive are those of the source. The calls are words filed in the database; no cut-off is given here. Where a SMILES comes first, the peptide text is derived from it. [ ]: non-standard residue; d: D form. The star is where a group is joined. Mycophenolyl = COc1c(C)c2c(c(O)c1C/C=C(\C)CCC(=O)*)C(=O)OC2; Arg(NO2) = N=C(NCCC[C@H](N)C(=O)O)N[N+](=O)[O-]; βAla = NCCC(=O)O

Turning to `COC(=O)[C@@H](NC(=O)[C@H](CCCCNC(=O)CN)NC(=O)[C@@H]1CCCN1C(=O)[C@H](CCCNC(=N)N[N+](=O)[O-])NC(=O)CC/C(C)=C/Cc1c(O)c2c(c(C)c1OC)COC2=O)[C@@H](C)O` (Mycophenolyl-[Arg(NO2)]PK(Gly)T-OMe), the IC50 (as a rule, the midpoint of a concentration-inhibition curve) amounted to 1100 µM in data set [1] and 865 µM in [2]. Besides, the EC50 (usually the concentration at which the effect is half-maximal) in [3] came to 566 µM. The Activity in data set [4] turned out to be 56.72%. For the same molecule, in data set [5], the “Ratio IC50/EC50” value amounted to 1.5.

Turning to `COC(=O)[C@@H](NC(=O)[C@H](CCCCNC(=O)CCN)NC(=O)[C@@H]1CCCN1C(=O)[C@H](CCCNC(=N)N[N+](=O)[O-])NC(=O)CC/C(C)=C/Cc1c(O)c2c(c(C)c1OC)COC2=O)[C@@H](C)O` (Mycophenolyl-[Arg(NO2)]PK(βAla)T-OMe), the IC50 in data set [1] came out at 786 µM; in data set [2], 588 µM. Moreover, the half-maximal effective concentration (EC50) in [3] was 154 µM. In addition, the Activity in data set [4] amounted to 75.89%. Moreover, the “Ratio IC50/EC50” value in data set [5] is recorded as 3.8.

For the molecule `COC(=O)[C@@H](NC(=O)[C@H](CCCCNC(=O)[C@@H](N)CC(C)C)NC(=O)[C@@H]1CCCN1C(=O)[C@H](CCCNC(=N)N[N+](=O)[O-])NC(=O)CC/C(C)=C/Cc1c(O)c2c(c(C)c1OC)COC2=O)[C@@H](C)O` (Mycophenolyl-[Arg(NO2)]PK(Leu)T-OMe), the IC50 in data set [2] came to 519 µM. Moreover, the Activity is 61.34% in [6] and 63.04% in data set [4]. Besides, the EC50 in [3] was 161 µM. Further, the “Ratio IC50/EC50” value in data set [5] is on record as 3.2.

`COC(=O)[C@H](CCCNC(=N)N[N+](=O)[O-])NC(=O)[C@@H]1CCCN1C(=O)[C@H](CCCCN)NC(=O)[C@@H](NC(=O)CC/C(C)=C/Cc1c(O)c2c(c(C)c1OC)COC2=O)[C@@H](C)O` (Mycophenolyl-TKP[Arg(NO2)]-OMe): the Activity in [6] was 85.82%; in data set [7], 99.09%; in data set [4], 60.78%. Further, the EC50 in data set [3] is 130 µM.

On to `COC(=O)[C@H](CCCNC(=N)N[N+](=O)[O-])NC(=O)[C@@H]1CCCN1C(=O)[C@H](CCCCNC(=O)[C@@H](N)C(C)C)NC(=O)[C@@H](NC(=O)CC/C(C)=C/Cc1c(O)c2c(c(C)c1OC)COC2=O)[C@@H](C)O` (Mycophenolyl-TK(Val)P[Arg(NO2)]-OMe), for which the Activity in [6] was 66.56%; in [7], 56.81%; in [4], 55.1%. In addition, in [3], the concentration for a half-maximal effect (EC50) was 432 µM. For the same molecule, the outcome in data set [8] was inactive.

With `COC(=O)[C@@H](NC(=O)CC/C(C)=C/Cc1c(O)c2c(c(C)c1OC)COC2=O)[C@@H](C)O`, the half-maximal inhibitory concentration (IC50) in data set [1] was found to be 17 µM; in data set [2], 57 µM. Also, the EC50 in data set [9] and in data set [3] was 10 µM each time. The “Ratio IC50/EC50” value in data set [10] stood at 1.8; in data set [5] it was 5.7. For the same molecule, in data set [8], the result was inactive. For the same molecule, the remaining at 120 h in data set [11] is over 40%.

As for `CC[C@H](C)[C@H](N)C(=O)NCCCC[C@H](NC(=O)[C@@H]1CCCN1C(=O)[C@H](CCCNC(=N)N[N+](=O)[O-])NC(=O)CC/C(C)=C/Cc1c(O)c2c(c(C)c1OC)COC2=O)C(=O)N[C@H](C(=O)OC)[C@@H](C)O` (Mycophenolyl-[Arg(NO2)]PK(Ile)T-OMe), the IC50 in data set [2] came to 533 µM. The Activity in data set [6] was determined as 52.48%; in [4], 52.77%. Besides, the EC50 in [3] came to 152 µM. Further, in data set [5], the “Ratio IC50/EC50” value was found to be 3.5.

For `COC(=O)[C@@H](NC(=O)[C@H](CCCCN)NC(=O)[C@@H]1CCCN1C(=O)[C@H](CCCNC(=N)N[N+](=O)[O-])NC(=O)CC/C(C)=C/Cc1c(O)c2c(c(C)c1OC)COC2=O)[C@@H](C)O` (Mycophenolyl-[Arg(NO2)]PKT-OMe), the IC50 amounted to 971 µM in data set [1] and 634 µM in data set [2]. Also, the EC50 in data set [9] was found to be 664 µM; in data set [3] it was 35.4 µM. Moreover, the “Ratio IC50/EC50” value in data set [10] is 1.5; in [5] it was 18. Further, in [8], the result was inactive. Also, the remaining at 72 h in [12] amounted to 50%.

In the case of `COC(=O)[C@H](CCCNC(=N)N[N+](=O)[O-])NC(=O)[C@@H]1CCCN1C(=O)[C@H](CCCCNC(=O)[C@H](C)N)NC(=O)[C@@H](NC(=O)CC/C(C)=C/Cc1c(O)c2c(c(C)c1OC)COC2=O)[C@@H](C)O` (Mycophenolyl-TK(Ala)P[Arg(NO2)]-OMe), the figures for the IC50 in data set [1] and in data set [2] were 1000 µM and 560 µM, respectively. For the same molecule, in data set [3], the EC50 came to 259 µM. For the same molecule, the Activity in data set [4] was 55.31%. The “Ratio IC50/EC50” value in data set [5] worked out at 2.2. Further, the remaining at 72 h in data set [12] was 50%.

Values taken from ChEMBL document CHEMBL4680189, “Immunosuppressive properties of amino acid and peptide derivatives of mycophenolic acid” (Eur J Med Chem, 2020).
